{
  "source": "paper PMC3583367",
  "about": "(ACS medicinal chemistry letters, 2013)",
  "key": {"STAT3 promoter activity": {"tested_on": "STAT3 promoter activity", "assay": "STAT3 dual luciferase reporter assay", "format": "cell-based, human", "settings": "24 h pre-treatment", "summary_of_the_method": "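MDA-MB-231 cells were transiently transfected with the pSTAT3-Luc reporter vector and pretreated with test compound at different concentrations for 24 h. STAT3 promoter activity was then read by luciferase.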"}, "STAT3": {"tested_on": "STAT3", "assay": "Western blot of total and phosphorylated STAT3 in MDA-MB-231 cells", "format": "cell-based, human", "settings": "MDA-MB-231, 24 h", "summary_of_the_method": "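MDA-MB-231 cells were treated with different doses of test compound for 24 h, then probed by Western blot for total STAT3 and Tyr-705 phospho-STAT3. Bands were quantified by densitometry over three independent experiments, with significance at p < 0.05 and p < 0.01.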"}, "[1]": {"tested_on": "MDA-MB-231 breast cancer cells", "assay": "Annexin V-based flow cytometry apoptosis measurement", "format": "cell-based, human", "settings": "MDA-MB-231, dose-dependent"}, "[2]": {"tested_on": "MDA-MB-231 breast cancer cells", "assay": "Cellular morphological changes under light microscopy", "format": "cell-based, human", "settings": "MDA-MB-231, 48 h, 1 μM, 5 μM and 10 μM"}, "[3]": {"tested_on": "human breast and pancreatic cancer cell lines", "assay": "MTS proliferation assays, statements over the cell line panel", "format": "cell-based", "settings": "for antiproliferative activity (in words): MCF-7, MDA-MB-231, AsPC1, Panc-1, MTS assays"}, "caspase-3": {"tested_on": "caspase-3", "assay": "Western blot of cleaved caspase-3 in MDA-MB-231 cells", "format": "cell-based, human", "settings": "MDA-MB-231, Western blot", "summary_of_the_method": "(§1)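 Protein expression in MDA-MB-231 cells was analysed by Western blot after treatment with test compound. Band intensities were quantified by densitometry over three independent experiments, with significance marked at p < 0.05 and p < 0.01.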"}, "[4]": {"tested_on": "MDA-MB-231 xenograft tumors", "assay": "MDA-MB-231 xenograft tumor growth model", "format": "in vivo, mice"}, "cyclin D1": {"tested_on": "cyclin D1", "assay": "Western blot of cyclin D1 in MDA-MB-231 cells", "format": "cell-based, human", "settings": "MDA-MB-231, Western blot", "summary_of_the_method": "as §1"}, "[5]": {"assay": "Signs of toxicity in mice", "format": "in vivo", "settings": "75 mg/kg"}},
  "data": [
    {"smiles": "O=C(Nc1ccc([N+](=O)[O-])cc1Cl)c1cc(Cl)ccc1O", "note": "[Compound 1, niclosamide, reference compound]", "values": [
      {"measurement": "STAT3 promoter activity (in words)", "setting": "STAT3 promoter activity; 20 μM, MDA-MB-231", "result": "suppressed"},
      {"measurement": "phosphorylated STAT3 (p-STAT3) at Tyr-705", "setting": "STAT3", "result": "suppressed"},
      {"measurement": "total STAT3 level", "setting": "STAT3", "result": "reduced"},
      {"measurement": "apoptosis (annexin V, flow cytometry)", "setting": "[1]", "result": "activated apoptosis"},
      {"measurement": "cell proliferation and apoptosis with cellular morphological changes", "setting": "[2]", "result": "significantly inhibited cell proliferation and induced apoptosis"}
    ]},
    {"smiles": "O=C(Nc1ccc([N+](=O)[O-])cc1Cl)c1cc(Cl)ccc1OCCF", "note": "[Compound 3]", "values": [
      {"measurement": "antiproliferative activity (in words)", "setting": "[3]", "result": "no significant effects"}
    ]},
    {"smiles": "CN1CCC(Oc2ccc(Cl)cc2C(=O)Nc2ccc([N+](=O)[O-])cc2Cl)CC1", "note": "[Compound 4]", "values": [
      {"measurement": "fold loss of antiproliferative activity in comparison with analogue 10", "setting": "[3]; vs analogue 10", "result": 10, "unit": "fold"}
    ]},
    {"smiles": "O=C(Nc1ccc([N+](=O)[O-])cc1Cl)c1cc(Cl)ccc1OC1CCNCC1", "note": "[Compound 10]", "values": [
      {"measurement": "cell proliferation and apoptosis with cellular morphological changes", "setting": "[2]", "result": "significantly inhibited cell proliferation and induced apoptosis"}
    ]},
    {"smiles": "NCCOc1ccc(Cl)cc1C(=O)Nc1ccc([N+](=O)[O-])cc1Cl", "note": "[Compound 11]", "values": [
      {"measurement": "decrease of STAT3 promoter activity", "setting": "STAT3 promoter activity; 10 μM, MDA-MB-231, compared with control", "result": "approximately 32%"},
      {"measurement": "phosphorylated STAT3 (p-STAT3) at Tyr-705", "setting": "STAT3", "result": "suppressed"},
      {"measurement": "total STAT3 level", "setting": "STAT3", "result": "reduced"},
      {"measurement": "apoptosis (annexin V, flow cytometry)", "setting": "[1]", "result": "activated apoptosis"},
      {"measurement": "cleaved caspase-3", "setting": "caspase-3", "result": "induced"},
      {"measurement": "inhibition of xenograft tumor growth, i.p.", "setting": "[4]; 7.5 mg/kg i.p., compared with 12.5 mg/kg niclosamide", "result": "better effect in inhibiting tumor growth"},
      {"measurement": "growth of xenograft tumors, oral administration", "setting": "[4]; 25 mg/kg p.o., more efficacious than niclosamide at 75 mg/kg", "result": "significantly reduced"},
      {"measurement": "xenograft tumor growth in vivo (both i.p. & p.o.)", "setting": "[4]; nude mice bearing MDA-MB-231 xenografts", "result": "significantly suppressed"},
      {"measurement": "cell proliferation and apoptosis with cellular morphological changes", "setting": "[2]", "result": "significantly inhibited cell proliferation and induced apoptosis"},
      {"measurement": "cyclin D1", "setting": "cyclin D1", "result": "downregulated"},
      {"measurement": "signs of toxicity", "setting": "[5]", "result": "did not show significant signs of toxicity"}
    ]},
    {"smiles": "CS(=O)(=O)Nc1ccc(NC(=O)c2cc(Cl)ccc2OC2CCNCC2)c(Cl)c1", "note": "[Compound 19]", "values": [
      {"measurement": "antiproliferative activity (in words)", "setting": "[3]", "result": "significant loss of the antiproliferative activity"}
    ]},
    {"smiles": "CC(=O)Nc1ccc(NC(=O)c2cc(Cl)ccc2OC2CCNCC2)c(Cl)c1", "note": "[Compound 20]", "values": [
      {"measurement": "antiproliferative activity (in words)", "setting": "[3]", "result": "significant loss of the antiproliferative activity"}
    ]}
  ]
}
